{
  "source": "PubChem BioAssay AID822",
  "about": "(SRMLSC, 2007)",
  "note": "Activity calls are given as the source filed them.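 The calls were made as follows: active = half-maximal effective dose for blocking growth of human endothelial cells at most 100 µM; inactive = the rest.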",
  "data": [
    {"system": "HUVEC proliferation, viability ATP luminescence", "test": "HUVEC proliferation inhibition, dose response, cell-based, ATP luminescence (AID 822);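 also: cells exposed to compound for 72 h before the ATP read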", "summary_of_the_method": "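Material: HUVEC. Input: 1250 cells per well. Medium: endothelial basal medium (EBM) with 2% fetal bovine serum, collagen-coated wells. Compound: 0.039–20 µM, 0.2% DMSO. Times: compound treatment 72 h, 37 °C. Technique: CellTiter-Glo ATP luminescence. Read-out basis: % viability and fitted EC50. Format: collagen-coated multiwell plates.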", "values": [
      {"smiles": "CC(C)(C)C1CC=C2C(C#N)=C(N)C(C#N)(C#N)C(c3cccs3)C2C1", "note": "(configuration not stated)", "EC50": "12.2 µM"},
      {"smiles": "CCN(CC)c1cc(C)c2cc(NC(=O)c3ccc(Br)o3)ccc2n1", "EC50": "11.3 µM"},
      {"smiles": "CCCCCCn1c(C)nc2c(c1=O)c1nc3ccccc3nc1n2/N=C/c1ccco1", "EC50": "14.5 µM"},
      {"smiles": "Cc1cc(=O)[nH]c2ccc(Cl)cc12", "EC50": "> 10 µM (inactive)"},
      {"smiles": "Cc1cc(NC(c2cccnc2)c2ccc3cccnc3c2O)no1", "note": "(configuration not stated)", "EC50": "6.36 µM"},
      {"smiles": "CCCCCn1c(CN2CCN(c3cc(Cl)ccc3C)CC2)nc2c1c(=O)[nH]c(=O)n2C", "EC50": "3.21 µM"},
      {"smiles": "Cn1nc(C(C)(C)C)cc1C(=O)NCc1ccc(N2CCCC2=O)cc1", "EC50": "16 µM"},
      {"smiles": "COc1ccccc1-c1nnc2n1N=C(c1ccc(O)c(O)c1)CS2", "EC50": "0.847 µM"},
      {"smiles": "O=C(NCCC1=CCCCC1)C1CCN(Cc2cnn(-c3ccccc3)c2-n2cccc2)CC1", "EC50": "15.1 µM"},
      {"smiles": "CCCCN(C)S(=O)(=O)c1ccc(C(=O)Nc2nnc(-c3cccs3)o2)cc1", "EC50": "1.69 µM"},
      {"smiles": "Cc1nc2c(C(=O)NCCC(C)C)c[nH]n2c(=O)c1Cc1ccccc1F", "EC50": "7.02 µM"},
      {"smiles": "Oc1ccccc1-c1nnc(SCCN2CCOCC2)n1Cc1ccccc1", "EC50": "13.6 µM"},
      {"smiles": "COC(=O)c1ccc2c(=O)n(Cc3ccco3)c(SCC(=O)Nc3ccccc3Cl)nc2c1", "EC50": "4.94 µM"},
      {"smiles": "CC(Nc1nc(N2CCN(S(C)(=O)=O)CC2)nc2ccccc12)c1ccccc1", "note": "(configuration not stated)", "EC50": "9.04 µM"},
      {"smiles": "Oc1c(I)cc(Cl)c2cccnc12", "EC50": "1.94 µM"},
      {"smiles": "CN1CCN(CCCN2c3ccccc3Sc3ccc(C(F)(F)F)cc32)CC1", "EC50": "6.57 µM"},
      {"smiles": "COc1ccc2[nH]c(=O)c(CN(C3CCCCC3)C(c3nnnn3Cc3ccco3)C(C)C)cc2c1", "note": "(configuration not stated)", "EC50": "8.72 µM"},
      {"smiles": "Cc1cc(NC(=O)COC(=O)C(Nc2ccc(C(F)(F)F)cc2Cl)C(C)C)no1", "note": "(configuration not stated)", "EC50": "12.2 µM"},
      {"smiles": "Cc1ccc(-n2c(SCC(=O)Nc3ccc4c(c3)OCO4)nnc2-c2cccs2)cc1", "EC50": "8.21 µM"},
      {"smiles": "Cc1cc(C)n(CC(O)Cn2c3ccc(Br)cc3c3cc(Br)ccc32)c(=O)n1", "note": "(configuration not stated)", "EC50": "10.7 µM"},
      {"smiles": "Cc1ccc(C)c(N2CCN(CCCNC(=O)Cn3cc4c(n3)CCC(C)C4)CC2)c1", "note": "(configuration not stated)", "EC50": "9.5 µM"},
      {"smiles": "COCc1cc(CN2CCCC2)c(O)c2ncccc12", "EC50": "> 10 µM (inactive)"},
      {"smiles": "CCn1c(SCC(N)=O)nnc1-c1ccc2[nH]c(C)c(C)c2c1", "EC50": "> 10 µM (inactive)"},
      {"smiles": "COc1ccc(C2Oc3ccccc3C3=C2C(c2cccs2)n2ncnc2N3)cc1", "note": "(configuration not stated)", "EC50": "16.3 µM"},
      {"smiles": "Cc1nc(Nc2ccc3c(c2)OCCO3)c2nnn(Cc3ccccc3Cl)c2n1", "EC50": "7.13 µM"},
      {"smiles": "CCOc1cc(C(=O)CSc2nnc(CNc3ccc(Cl)cc3)o2)ccc1NC(=O)CC", "EC50": "15.7 µM"},
      {"smiles": "Cc1cc(NC(=O)c2cc(-c3ccncc3)nc3c(C)cccc23)no1", "EC50": "6.87 µM"},
      {"smiles": "N#Cc1nc(COc2ccc(-c3ccccc3)cc2)oc1NCCCN1CCOCC1", "EC50": "10.6 µM"},
      {"smiles": "CCOC(=O)N1CCc2c(sc(NC(=O)c3ccc(S(=O)(=O)N4CCCC4)cc3)c2C#N)C1", "EC50": "17.5 µM"},
      {"smiles": "O=C1CSC(=S)N1Cc1cccnc1", "EC50": "19.2 µM"},
      {"smiles": "CCOc1ccc2nc(NC(=O)CN3CCC(n4nnc5cc(F)ccc54)CC3)sc2c1", "EC50": "8.42 µM"},
      {"smiles": "Cc1ccccc1-c1nc(CN2CCC(C(=O)NCCC3=CCCCC3)CC2)c(C)o1", "EC50": "6.73 µM"},
      {"smiles": "COc1ccc(CN=C(C)c2c(C(F)(F)F)[nH]n(-c3nc4ccccc4s3)c2=O)cc1", "EC50": "5.87 µM"},
      {"smiles": "Oc1ccccc1NCC(O)Cn1ccc2ccccc21", "note": "(configuration not stated)", "EC50": "8.76 µM"},
      {"smiles": "O=C(N/N=C/c1ccco1)c1cc(-c2ccc3ccccc3c2)n[nH]1", "EC50": "9.25 µM"},
      {"smiles": "Cc1ccc2c(c1)NC(=O)C(CC(=O)NCCCN1CCN(c3cc(Cl)ccc3C)CC1)O2", "note": "(configuration not stated)", "EC50": "7.12 µM"},
      {"smiles": "CC(C)CNC(=O)c1coc(=O)c(Br)c1", "EC50": "> 10 µM (inactive)"},
      {"smiles": "Cc1ccc(-c2nnc(SCC(=O)Nc3ccccc3F)o2)cc1", "EC50": "19.2 µM"},
      {"smiles": "CN1CCN(c2ccccc2NC(=O)c2ccc(OCc3ccccc3)cc2)CC1", "EC50": "10.8 µM"},
      {"smiles": "COC(=O)c1ccc2c(=O)n(Cc3ccco3)c(SCC(=O)Nc3ccc(C)c(Cl)c3)nc2c1", "EC50": "9.21 µM"},
      {"smiles": "Cn1cc(/C=N/n2cnc3scc(-c4ccccc4)c3c2=O)c2ccccc21", "EC50": "4.94 µM"},
      {"smiles": "CCC(CC)COC(=O)C(C#N)c1nc2ccccc2nc1N1CCN(CC)CC1", "note": "(configuration not stated)", "EC50": "10.2 µM"},
      {"smiles": "O=C(Nc1ccccc1)c1cccc(-c2nnc(-c3ccccc3)o2)c1", "EC50": "10.6 µM"},
      {"smiles": "Nc1nc(-c2ccccc2)cc(-c2ccccc2O)n1", "EC50": "12.4 µM"},
      {"smiles": "Cc1cccc(N2CCN(C(=O)c3ccc4nc(-c5ccco5)c(-c5ccco5)nc4c3)CC2C)c1", "note": "(configuration not stated)", "EC50": "9.47 µM"},
      {"smiles": "Cc1ccc(S(=O)(=O)N2CCCN(S(=O)(=O)c3ccc(C(F)(F)F)cc3)CC2)cc1", "EC50": "7.11 µM"},
      {"smiles": "CCN(CCNC(=O)C1CCN(Cc2nc(-c3ccc(Cl)cc3)oc2C)CC1)c1ccccc1", "EC50": "5.82 µM"},
      {"smiles": "COc1cccc(C(=O)c2sc(NC(C)C)nc2N)c1", "EC50": "16.2 µM"},
      {"smiles": "Cc1cc2nc(C3CCN(CC4COc5ccccc5O4)CC3)[nH]c2cc1C", "note": "(configuration not stated)", "EC50": "19.8 µM"},
      {"smiles": "COc1ccccc1OCC(=O)Nc1cccc(-c2nc3ccccc3o2)c1", "EC50": "13.7 µM"},
      {"smiles": "CC(=O)C(C(C)=O)c1c(Cl)c(O)c(O)c2c(C(=O)c3ccccc3)coc12", "EC50": "5.38 µM"},
      {"smiles": "Cc1ccc2[nH]c3c(N4CCN(Cc5ccc6c(c5)OCO6)CC4)ncnc3c2c1", "EC50": "9.97 µM"}
    ]}
  ]
}
